Among the data in ChEMBL document CHEMBL4513216, “Probing the Open Global Health Chemical Diversity Library for Multistage-Active Starting Points for Next-Generation Antimalarials” (ACS Infect Dis, 2020) are cytotoxicity values, retold here.

This series in a line: Toxicity liver stage against HepG2, at 10uM. In kind it is cell-based. Set-up: test concentration 10 uM, cell line HepG2-A16-CD81EGFP. Particulars: human, HepG2-A16-CD81EGFP cells; read-out: INHIBITION
An outline of the steps:
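Uninfected HepG2-A16-CD81EGFP cells, 3 × 10^3 per well, 1536-well, plated on prespotted compound at 10 μM final, parasite-free screening media added to match infected plates; puromycin 10 μM positive, DMSO 0.5% negative; run in parallel with 48 h PbLuc assay at 37 °C, 5% CO2; viability by CellTiter-Glo luminescence, normalized to controls.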
In the case of `Cc1ccc(C(=O)Nc2ccccc2F)n1C`, the cytotoxicity at 10 µM is 0.339%.
Take `CC(=O)N1N=C(c2ccccc2)OC1C(=O)NCCc1ccc(Cl)cc1` (stereo not given): the cytotoxicity at 10 µM was 3.68%.
The result for `O=C(c1ccccn1)N1CC(S(=O)(=O)c2ccc(Cl)cc2)C1` reads -12%; that for `Cc1ccc(S(=O)(=O)Nc2cnn(C3CCOCC3)c2)cc1C`, 13.5%; that for `O=C(NC1CC1)N1CCCC2(CCNC2=O)C1` (stereo not given), 3%.
For `Cn1ccc(C(=O)N2CCCCC23CC(=O)N(Cc2ccccc2)C3)n1` (stereo not given), the cytotoxicity at 10 µM came to 3.64%.
For the molecule `CC[C@@H]1N(Cc2cc(OC)cc(OC)c2)CCC[C@]12CCC(=O)N2C`, the cytotoxicity at 10 µM stood at 11.8%.
The result for `CCN(CC)Cc1nc2c(o1)CN(C(=O)c1ccc3ncccc3c1)C2` reads 6.01%; that for `Cc1cnc(N2C[C@@H]3[C@@H](C(=O)NC(C)C)CCS(=O)(=O)[C@@H]3C2)nc1`, -130%.
On to `O=C(C1CCSCC1)N1CCC2(CC1)COC(COCC1CC1)C2` (stereo not given), for which the cytotoxicity at 10 µM was found to be 2.56%.
The result for `Cc1nc(N2CCOCC2)nc2c1COCC21CCN(CC(C)C)C1` (stereo not given) reads -128%; that for `CN(C)C(=O)c1n[nH]c2c1CCN(Cc1nccs1)C2`, -139%; that for `O=C(COC[C@@H]1CC[C@H]2[C@H](CCN2Cc2ccco2)O1)N1CCCC1`, -161%.
Then `O=C1CC(c2ccc(C(=O)O)cc2)c2ncn(-c3ccccc3F)c2N1` (stereo not given), with -3.51%; and `O=C(Cc1cccs1)N1C[C@@H]2COC[C@]2(COc2cccnc2)C1`, with -21.1%.
`CCCc1nnsc1C(=O)N1CCCC1(C)C(=O)N1CCOCC1` (stereo not given): the cytotoxicity at 10 µM came to 12%.
Then `CC1CCc2nn(CCNC(=O)c3cccs3)c(=O)cc2C1` (stereo not given), with 17%.
Then `Cn1cncc1CN1CCOC(Cc2ccccc2)C1` (stereo not given), with 9.43%.
Consider `CNc1ncc(CN(C)C2CCN(C(C)C)CC2)cn1`, for which the cytotoxicity at 10 µM is -3.14%.
Then `CN(C)Cc1cnn(-c2ccccc2C(=O)N(C)Cc2ccccc2)c1`, with -6.54%; and `COc1ccc(CN(C)[C@@H]2CN(C(=O)c3ccnn3C)C[C@H]2O)cc1`, with -13.5%; and `Cc1ccc(C)c(C(O)Cn2cc(Cl)c(=O)[nH]c2=O)c1` (stereo not given), with -6.81%.
Then `CC(C)COCCC(=O)Nc1cc(-n2nnnc2C2CC2)ccc1F`, with 7.57%; and `COC(C)c1cccc(NCc2cccc(O)c2)c1` (stereo not given), with -0.334%.
Then `COc1ccccc1C(C)(C)NC(=O)c1cc(NC(C)=O)ccc1F`, with -137%.
Turning to `Cn1cccc1C(=O)COc1ccc(S(N)(=O)=O)cc1`, the cytotoxicity at 10 µM was found to be 12.4%.
As for `COc1cc(Br)c(CNc2ccn(CCC(N)=O)n2)cc1OC`, the cytotoxicity at 10 µM is -2.87%.
In the case of `Cc1nc2n(n1)CC(NCc1ccc(Cl)c3cccnc13)CC2` (stereo not given), the cytotoxicity at 10 µM was -8.81%.
Then `CCCNC1(c2ccc(Cl)cc2)CCOCC1`, with -0.0529%.
The result for `CN(CCCNC(=O)c1ccccc1OCC(N)=O)CC(F)(F)F` reads -7.53%; that for `CC(C)(C)n1ncc2c(=O)[nH]c(N3CCN(CC(F)F)CC3)nc21`, -7.8%; that for `COc1ccc(C)cc1CC(=O)Nc1cc(C)n[nH]1`, 0.503%.
Turning to `O=C(CNC(=O)C1CCCC1)NCc1cnn(-c2ccc(F)cc2F)c1`, the cytotoxicity at 10 µM was determined as 8.21%.
Then `NC(=O)C1CCN(CC(=O)NCCc2c(F)cccc2F)CC1`, with -7.14%; and `NC(=O)N1CCCN(CC(=O)NCCc2c(F)cccc2F)CC1`, with -5.15%.
The result for `O=C(NCC(F)(F)F)C1CCCN(Cc2ccno2)C1` (stereo not given) reads -4.13%; that for `CCc1cnc(CN(C)C(=O)NC2CCN(c3ccccc3)C2)s1` (stereo not given), -2.12%.
The result for `NC(=O)COc1ccc(C(=O)NCCc2ccco2)cc1` reads 10.1%; that for `CCOC(=O)N1CCN(C(=O)c2cc(-c3ccccc3F)on2)CC1`, 1.14%.
For the molecule `Cc1[nH]c(=O)sc1S(=O)(=O)N1CCCC1C(=O)NCc1ccsc1` (stereo not given), the cytotoxicity at 10 µM came out at 2.78%.
The result for `NC(=O)C1CCN(C(=O)CCCc2ccc(Cl)c(Cl)c2)CC1` reads 5.34%; that for `Cc1cc(N2CCCCC2Cn2nc(C)cc2C)n2ncnc2n1` (stereo not given), -1.38%.
With `CC(C)Cc1nnc(NCc2ccsc2)o1`, the cytotoxicity at 10 µM was -0.699%.
`CS(=O)(=O)CCC(=O)NC1CC(c2ccccc2Cl)C1` (stereo not given): the cytotoxicity at 10 µM was -4.19%.
On to `CN(CCOc1cccc(Cl)c1)Cc1nnc(C(C)(C)C)o1`, for which the cytotoxicity at 10 µM was found to be 8.65%.
The result for `COc1cccc(N2CCC(CNC(=O)N(C)Cc3ccco3)C2)c1` (stereo not given) reads -130%.
The result for `O=C1C(Sc2nc(=O)ccn2C2CC2)CCN1c1ccccc1` (stereo not given) reads 1.27%.
Take `CCOCCN1CCN(CC(O)c2ccc(C)c(C)c2)CC1` (stereo not given): the cytotoxicity at 10 µM is -6.33%.
For `COCCNC(=O)Cn1cc(NC(=O)c2ccc(C(C)(C)C)cc2)cn1`, the cytotoxicity at 10 µM was -9.94%.
Take `O=C(Nc1ccc(-n2cncn2)c(F)c1)C1CCN(C(=O)C2CC2)CC1`: the cytotoxicity at 10 µM was -2.83%.
Then `Cc1ccc(C(=O)NCCCC2(C3OCCO3)CCOCC2)cc1C`, with 1.48%.
Then `C[C@@H]1CN(C(=O)c2ccc(Br)cc2F)CC(C(N)=O)O1` (stereo not given in full), with -2.74%; and `Cc1c(C(=O)NCC(C)(C)S(C)(=O)=O)cccc1-c1ccccn1`, with 2.07%; and `CCOc1ccnc(N2CCN(C(=O)CCc3cnn(C)c3)CC2)n1`, with 7.58%.
As for `NC(=O)CN(C(=O)c1cccc(C(F)(F)F)c1)C1CCCC1`, the cytotoxicity at 10 µM was -0.296%.
The result for `COc1ccc(OC)c(CN(C)c2ncc(S(N)(=O)=O)s2)c1` reads 5.8%; that for `O=C(Nc1nccs1)N1CCCC(N2CCNC2=O)C1` (stereo not given), -20.7%; that for `CC(C)c1cc(C(=O)NCCn2nnc3ccccc32)no1`, -1.95%.
Then `CCOC(=O)c1n[nH]cc1CN1CCOC(Cc2ccccc2)C1` (stereo not given), with -5.35%.
Regarding `NC(=O)CN1CCC(C(=O)NCCc2nc(-c3ccccc3)cs2)CC1`, the cytotoxicity at 10 µM was -7.85%.
On to `CN(C)C(=O)CCN1CC(c2ccccc2)(c2ccccc2)CCC1=O`, for which the cytotoxicity at 10 µM came to 0.284%.
As for `O=C(Cc1ccc2c(c1)OCO2)N[C@@H]1CCNC[C@H]1O`, the cytotoxicity at 10 µM worked out at 0.635%.
Then `CC1(c2ccccc2)CCC(=O)N(CCN2CCCOC2=O)C1` (stereo not given), with -3.99%; and `O=C(O)CSc1nnc(-c2ccn[nH]2)n1-c1ccccc1Cl`, with 0.276%; and `CCCn1cnnc1CNC(=O)CC1C(=O)NCCN1CC(C)(C)C` (stereo not given), with -0.798%.
Take `CCCS(=O)(=O)c1ncc(CN2CCC(C)CC2)n1CC1CCCO1` (stereo not given): the cytotoxicity at 10 µM is -5.12%.
Turning to `O=C(Nc1cccc2ccccc12)N1CCC(N2CCSCC2)CC1`, the cytotoxicity at 10 µM was -1.86%.
The result for `Cc1c[nH]c(CN(C)C(=O)C(C)(C)NC(=O)c2cccs2)n1` reads 3.08%.
Regarding `CCc1cc(C(=O)N2CCC3(CCCN(CC4CC4)C3=O)C2)cs1` (stereo not given), the cytotoxicity at 10 µM is -164%.
For `COCCN1CCCC2(CCN(c3nccnc3N(C)C)C2)C1=O` (stereo not given), the cytotoxicity at 10 µM was -0.525%.
Turning to `O=C(NCc1nc[nH]n1)c1cc(COc2cccc(C(F)(F)F)c2)[nH]n1`, the cytotoxicity at 10 µM is -3.26%.
Then `O=C(NCCc1csc(-c2ncccn2)n1)c1cnn2c1CCCC2`, with -3.88%.
The result for `CCc1ccc2nc(C)cc(C(=O)NC3CCC(=O)N(C)C3)c2c1` (stereo not given) reads -5.85%.
With `c1coc(-c2nc3c(c(N4CCCN5CCC[C@H]5C4)n2)CCNCC3)c1`, the cytotoxicity at 10 µM was -9.88%.
Take `COc1cccc2c1OCC(CNC(=O)CSc1ccccn1)C2` (stereo not given): the cytotoxicity at 10 µM was -135%.
The result for `COc1ccc(OC)c(NC(=O)c2cc3c([nH]c2=O)CCCC3=O)c1` reads -0.607%; that for `CN1CCc2[nH]cnc2C12CCN(C(=O)c1noc3c1CCCC3)CC2`, 8.71%; that for `Cc1ccc(NC2CCN(C(=O)c3sccc3C3CC3)CC2)nn1`, -4.51%.
Turning to `CC(=O)NCc1ccc(C(=O)N2CCCC2c2c(C)nn(C)c2C)o1` (stereo not given), the cytotoxicity at 10 µM is -11.3%.
The result for `Cc1ccc(CC(=O)N2CCN(CC(C)O)CC2)cn1` (stereo not given) reads -2.37%; that for `Cc1ccccc1C1CCCN1Cc1nc2c(cnn2C)c(=O)[nH]1` (stereo not given), -12%.
The result for `c1cncc(-c2noc(CN3CCCC(Cn4cncn4)C3)n2)c1` (stereo not given) reads -2.18%.
Then `Cn1c(NCC(O)c2ccc(F)c(F)c2)c(C#N)c(=O)n(C)c1=O` (stereo not given), with -19.9%.
Take `COc1ccccc1CNC(=O)N1CCN(Cc2cc(C)on2)CC1`: the cytotoxicity at 10 µM was -9.07%.
Then `CNC(=O)CN1CCC(NC(=O)Cc2ccc3c(c2)OCCO3)CC1`, with -18.3%.
Then `Cc1cc(C)n(CC2CCCN2C(=O)c2ccc3nncn3c2)n1` (stereo not given), with 2.01%; and `Cc1cccc(C)c1OCC(=O)N1CCOCC1c1ncon1` (stereo not given), with -17%; and `CC(C)c1nc(CN2CCN(Cc3ccccn3)CC2)cs1`, with -4.41%.
As to `Cc1nc2ccccc2nc1CN1CCCC(Cn2cncn2)C1` (stereo not given), the cytotoxicity at 10 µM was -4.57%.
The result for `COc1cc(CNCC(O)c2ccccc2)cc2c1OCO2` (stereo not given) reads -13%.
The result for `O=C1[C@H]2CN(Cc3ccccc3)C[C@H]2CN1CCN1CCCC1` reads -3.84%; that for `CS(=O)(=O)NC[C@@H]1OC[C@H]2CN(Cc3ccccc3)CC[C@H]21`, 4.82%.
With `Cc1ccc(NS(=O)(=O)C=c2[nH]c(=O)n3cccc3c2=O)cc1`, the cytotoxicity at 10 µM is -10.7%.
Consider `CC(=O)c1ccc(C(=O)N2C[C@H]3CC[C@@H](C2)N(Cc2ccccc2)C3)s1`, for which the cytotoxicity at 10 µM is -13.3%.
The result for `Cc1cnc(C(=O)N2C[C@@H]3CC[C@H]2CN(c2cnccn2)C3)cn1` reads 10.1%.
